Assay results as given in ChEMBL document CHEMBL1134782, “Synthesis of 1-benzyl-3-(5'-hydroxymethyl-2'-furyl)indazole analogues as novel antiplatelet agents” (J Med Chem, 2001).

Legend:
[1] = Inhibition of platelet aggregation induced by AA (100 uM); type: functional
How it was run: (§1)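 Platelets were preincubated with test compound at 37 °C for 1 min. Values are mean ± SE from three to six separations. Aspirin served as positive control.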

[2] = Inhibition of platelet aggregation induced by Collagen (10 uM); type: functional; settings: in the assay text read “10 ug/mL” for “10 uM”; how it was run: as §1
[3] = Inhibition of platelet aggregation induced by PAF (2 ng/mL); type: functional; how it was run: as §1
[4] = Inhibition of platelet aggregation induced by thrombin (0.1 unit/ml); type: functional; how it was run: as §1
[5] = target: T1, cGMP-specific 3',5'-cyclic phosphodiesterase (Homo sapiens, UniProt O76074); assay: (§2) Inhibition of PDE5 from platelets
How it was run: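 PDE activity fraction incubated with [3H]cGMP as substrate and a range of test-compound concentrations at 37 °C for 10 min. IBMX served as positive control.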

[6] = target: Soluble guanylate cyclase (Homo sapiens) (UniProt Q02153+O75343+P33402+Q02108); assay: sGC activation was determined in the presence of [alpha-32P]GTP at a concentration of 82 uM; type: protein-complex assay
How it was run: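 Soluble guanylate cyclase source was the supernatant fraction of platelet homogenate. It was incubated with [α-32P]GTP and 82 μM test compound at 37 °C for 10 min. Activity was expressed as pmol cGMP/min/mg protein.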

[7] = inhibition of platelet aggregation induced by PAF (2 ng/mL); type: functional; how it was run: as §1
[8] = target: T1, cGMP-specific 3',5'-cyclic phosphodiesterase; assay: as §2; remark: listed apart in the source
How it was run: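 PDE activity fraction incubated with [3H]cGMP as substrate and a range of test-compound concentrations at 37 °C for 10 min. […] IBMX served as positive control.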

[9] = Inhibition of platelet aggregation induced by Collagen (10 ug/mL)

SMILES	IC50 [1]	IC50 [2]	IC50 [3]	IC50 [4]	IC50 [5]	Activity (pM of cGMP (min)-1 (mg of protein)-1) [6]	IC50 [7]	IC50 [8]	IC50 [9]
O=C(O)c1ccc(-c2nn(Cc3ccccc3)c3ccccc23)o1	83.7 µM	75.5 µM	> 270 µM	> 270 µM	–	–	–	–	–
CCN(CC)Cc1ccc(-c2nn(Cc3ccccc3)c3ccccc23)o1	55.7 µM	50.4 µM	55.9 µM	102 µM	63 µM	17.9	–	–	–
Cc1ccc2c(-c3ccc(CO)o3)nn(Cc3ccccc3)c2c1	49.4 µM	45.9 µM	72 µM	147 µM	8.4 µM	35.1	–	–	–
OCc1cccc(-c2nn(Cc3ccccc3)c3ccccc23)c1	51.3 µM	98.1 µM	174 µM	> 270 µM	–	–	–	–	–
O=C(O)c1ccc(-c2nn(Cc3ccccc3)c3cc4c(cc23)OCO4)o1	148 µM	150 µM	–	> 270 µM	–	–	> 270 µM	–	–
COCc1ccc(-c2nn(Cc3ccccc3)c3cc(C)ccc23)o1	32.4 µM	59.3 µM	76.3 µM	126 µM	–	22.1	–	–	–
COC(=O)c1ccc(-c2nn(Cc3ccccc3)c3ccccc23)o1	81.1 µM	162 µM	> 270 µM	> 270 µM	–	–	–	–	–
COC(=O)c1ccc(-c2nn(Cc3ccccc3)c3cc(C)ccc23)o1	64.2 µM	78.3 µM	> 270 µM	> 270 µM	–	–	–	–	–
COCc1ccc(-c2nn(Cc3ccccc3)c3cc(F)ccc23)o1	45.9 µM	64.1 µM	109 µM	116 µM	3.9 µM	41.8	–	–	–
COc1ccc2c(-c3ccc(C(=O)O)o3)nn(Cc3ccccc3)c2c1	150 µM	140 µM	–	> 270 µM	–	–	> 270 µM	–	–
CC(C)Cn1c(=O)n(C)c(=O)c2[nH]cnc21 [ISOBUTYLMETHYLXANTHINE]	–	–	–	–	–	–	–	63 µM	–
O=C(O)c1cccc(-c2nn(Cc3ccccc3)c3ccccc23)c1	156 µM	148 µM	–	> 270 µM	–	–	235 µM	–	–
COC(=O)c1ccc(-c2nn(Cc3ccccc3)c3cc(F)ccc23)o1	94 µM	–	149 µM	> 270 µM	–	–	–	–	101 µM
COC(=O)c1ccc(-c2nn(Cc3ccccc3)c3cc(OC)ccc23)o1	92.3 µM	157 µM	> 270 µM	> 270 µM	–	–	–	–	–
OCc1ccc(-c2[nH]nc3ccccc23)o1	101 µM	> 270 µM	–	> 270 µM	–	–	> 270 µM	–	–
O=C(O)c1ccc(-c2nn(Cc3ccccc3)c3cc(F)ccc23)o1	119 µM	180 µM	–	> 270 µM	–	–	> 270 µM	–	–
OCc1ccc(-c2nn(-c3ccccc3)c3ccccc23)o1	17.9 µM	13.7 µM	145 µM	158 µM	36.3 µM	27.8	–	–	–
